Shown are actives, neighbours in structure and some others; about 2.2% of the full set was active somewhere.
rCAG RNA binder – binders of r(CAG) RNA repeats, primary screen, biochemical, fluorescence; inhibition, % at 3 µM; hit rate 1.3% among 370,000; r(CAG) RNA repeat, TO-PRO-1 dye displacement fluorescence;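 active = inhibition above the plate cutoff, the mean of all test compounds on that plate plus 3 SD, cut at about 35% in these data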;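 also: 0% = DMSO alone and 100% = 100 µM mitoxantrone as full dye displacement; higher means more dye released from RNA so lower well fluorescence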
ASAP1 inh – inhibitors of human ASAP1 ArfGAP activity, primary screen, biochemical, fluorescence polarization | ASAP1-stimulated ARF1 GTP hydrolysis, GDP FP detection | hit rate 0.19% among 360,000 | Arf-GAP with SH3 domain, ANK repeat and PH domain-containing protein 1 (Homo sapiens), … | inhibition, % at 16.5 µM; in the data active = inhibition above about 25%;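 also: 0% = vehicle with enzyme and substrate and 100% = no enzyme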
Target sequence (Q9ULH1 325-724 limits assumed): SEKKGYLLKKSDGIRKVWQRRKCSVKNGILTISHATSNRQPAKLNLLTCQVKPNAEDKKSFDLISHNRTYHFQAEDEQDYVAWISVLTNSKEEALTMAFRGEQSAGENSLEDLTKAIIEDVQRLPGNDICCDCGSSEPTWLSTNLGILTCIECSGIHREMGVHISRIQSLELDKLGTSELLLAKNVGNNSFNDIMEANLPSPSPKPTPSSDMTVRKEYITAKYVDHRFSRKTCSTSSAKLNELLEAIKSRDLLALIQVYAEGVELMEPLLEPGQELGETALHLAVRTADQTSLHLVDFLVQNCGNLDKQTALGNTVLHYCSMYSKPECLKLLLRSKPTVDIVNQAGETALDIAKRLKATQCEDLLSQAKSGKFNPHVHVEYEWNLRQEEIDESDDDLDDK
NadD block – inhibitors of S. aureus NadD, primary screen, biochemical, colorimetric, uHTS. purified NadD enzyme, colorimetric absorbance read-out. inhibition, % at 20 µM. hit rate 0.78% among 360,000. AID 602399, 2012; in the data active = inhibition above about 26%
ARFGAP1 inhibitor – inhibitors of rat ARFGAP1 GAP activity, primary screen, biochemical, fluorescence polarization, GDP tracer | inhibition, % at 16.5 µM | AID 651572, 2012 | hit rate 0.26% among 360,000 | ADP-ribosylation factor GTPase-activating protein 1 (Rattus norvegicus), Q62848 | Arfgap1-stimulated ARF1 GTP hydrolysis, GDP FP detection;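 active = inhibition above a per-plate limit, mean inhibition of low control wells plus 3 SD, cut at about 25% in these data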;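 also: 0% = DMSO wells with enzyme and 100% = wells lacking Arfgap1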
Target sequence (Q62848 1-136 limits assumed): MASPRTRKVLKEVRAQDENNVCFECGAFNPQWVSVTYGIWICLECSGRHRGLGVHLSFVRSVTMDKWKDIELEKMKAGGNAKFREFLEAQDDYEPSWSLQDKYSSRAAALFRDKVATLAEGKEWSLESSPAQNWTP
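System: truncated rat Arfgap1 GAP domain / Medium: HEPES-based buffer, pH 7.5 / Also added: N-terminally truncated human ARF1-GTP substrate / Incubation: enzyme reaction 120 min at 25 °C after 20 min preincubation / Measured by: FP of antibody-bound GDP Alexa 633 tracer, ex 620/em 688 nm / Replicates: singlicate, each compound tested once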
ARFGAP1 confirm – ARFGAP1 inhibitor hit confirmation, biochemical, fluorescence polarization, triplicate. shares compounds with ARFGAP1 inhibitor. ARFGAP1-stimulated ARF1 GTP hydrolysis, GDP tracer FP. inhibition, % at 16.5 µM. hit rate 30% among 890. AID 651608, 2012;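 active = average inhibition over triplicates above the hit cutoff set in the earlier primary screen, cut at about 25% in these data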;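 also: 0% = Arfgap1 plus ARF1-GTP with DMSO and 100% = wells lacking Arfgap1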
* = called active by the depositor; nt = no result shown.

SMILES | rCAG RNA binder | ASAP1 inh | NadD block | ARFGAP1 inhibitor | ARFGAP1 confirm
Fc1ccc(C2=Nc3cccc4cccc(c34)N2)cc1 | 5 | -1 | -2 | -11 | nt
NC1=NC[C@H](Cc2ccccc2)N1CCc1cc(C(F)(F)F)cc(C(F)(F)F)c1 | 9 | 6 | -1 | 25* | 2
COc1cc2c3c(c1OC)C1(C=CC(=O)C=C1)CC3N(C(C)=O)CC2 (centres undefined) | -5 | -16 | -6 | 29* | 8
Cc1ccc(-n2nc3ccc(NC(=O)c4ccco4)cc3n2)cc1 | 14 | -6 | 12 | 30* | 13
O=C(NCc1csc(-c2cccs2)n1)Nc1cccc(Cl)c1 | 3 | 2 | -4 | 26* | 6
CCCOc1ccc(/C=N/NC(=O)c2ccc(Cn3cc([N+](=O)[O-])cn3)o2)cc1 | -2 | 23 | 1 | 26* | 33*
CCOc1ccccc1NC(=O)c1c(NC(=O)CCC(=O)O)sc2c1CCCCC2 | 27 | 0 | 17 | -8 | nt
O=C(NCc1ccco1)c1ccc(-c2ccc(F)c(F)c2)c2ccoc12 | 5 | 14 | -3 | 8 | nt
COc1ccc2oc(C(=O)OCC(=O)N3CC(C)OC(C)C3)c(C)c2c1 (centres undefined) | -2 | 11 | -1 | 25* | 13
COc1ccc(NS(=O)(=O)c2cccc(C(=O)N/N=C(\C)c3ccncc3)c2)cc1 | 5 | 6 | -7 | 39* | 6
Cc1ccc(-n2c(=O)cc(N3CCC(C)CC3)[nH]c2=O)cc1 | 1 | 12 | 4 | 26* | 3
Cc1c(C)n(CCc2ccccc2)c2ncnc(NCCCN(C)C)c12 | 1 | 6 | -14 | 13 | nt
CN1CCN(c2ccc(Cl)cc2NC(=O)/C=C/c2ccc(F)cc2)CC1 | -6 | 17 | -9 | 25* | 9
COc1ccc(C2C(O)C(c3c[nH]c4ccccc34)=NN2C(=O)CCl)cc1 (centres undefined) | 8 | 16 | -7 | 26* | 9
Nc1c(C(=O)Nc2ccccc2F)sc2nc(-c3cccnc3)ccc12 | 32 | 1 | 2 | 0 | nt
CCOc1ccc(NC(=S)N=Nc2c(O)[nH]c3ccccc23)cc1 | 23 | 16 | 3 | 27* | 16
Cc1ccc2nc(SCC(=O)c3ccccc3)nc(=O)n2c1 | 1 | 18 | 1 | 37* | 47*
O=C1N=c2ccccc2=C1c1sc(NS(=O)(=O)Cc2ccccc2)nc1O | 34 | -5 | 6 | 5 | nt
N=C1/C(=C/c2cccn2CCOc2ccccc2)C(=O)N=C2SC=C(c3ccccc3)N12 | 30 | -3 | 10 | 21 | nt
O=C1NC(=S)N(C(=O)c2ccc(F)cc2)/C1=C/c1cccnc1 | 1 | 5 | 7 | 4 | nt
Cc1ncc(CN2CCCC(C(=O)Nc3ccc(-c4ccco4)cc3)C2)n1C (centres undefined) | -5 | 2 | 5 | 1 | nt
O=C(CSc1nnc(-c2cccnc2)n1Cc1ccco1)Nc1cc(Cl)ccc1F | 0 | nt | nt | nt | nt
COc1ccc2oc(C(=O)OCC(=O)N3CC(C)CC(C)C3)c(C)c2c1 (centres undefined) | -6 | 13 | -7 | 31* | 39*
CCCc1cc(=O)oc2cc(C)cc(OCC(=O)O)c12 | 0 | -2 | 1 | -8 | nt
Cc1c(Cl)sn(-c2ccc(Cl)cc2)c1=O | -1 | 9 | 2 | 30* | 8
SMILES | rCAG RNA binder | ASAP1 inh | NadD block | ARFGAP1 inhibitor | ARFGAP1 confirm
Oc1cccc(NC(=S)N=Nc2c(O)[nH]c3ccccc23)c1 | 13 | 6 | -4 | 10 | nt
CCc1ccc(S(=O)(=O)Nc2cc(SCC(=O)O)c(O)c3ccccc23)cc1 | 30 | -1 | 12 | 14 | nt
CCc1cccc(C)c1NC(=O)CSc1nnc(CCCOc2ccc(Cl)cc2Cl)n1C | 5 | 10 | 0 | 25* | 8
O=C1CC(N2CCC(c3nc4ccccc4s3)CC2)C(=O)N1Cc1ccccc1 (centres undefined) | -7 | 17 | 1 | 37* | 4
O=C(Nc1nc2c(F)cccc2s1)c1ccco1 | 2 | 5 | 3 | -5 | nt
CC(=O)N1CCN(c2ccc(NC(=O)C(c3ccccc3)c3ccccc3)cc2)CC1 | -6 | 5 | 1 | 7 | nt
CC(=O)c1cccc(NC(=O)NCCc2c[nH]c3ccccc23)c1 | -2 | 1 | -4 | -5 | nt
COc1ccc(C=NNC(=S)Nc2ccc(F)cc2)cc1OC | 7 | 1 | 2 | 12 | nt
COP(=O)(CC(=O)OC(C)(C)C)C(CC(C)C)NC(=O)OCc1ccccc1 (centres undefined) | -1 | nt | nt | nt | nt
C=CCN=C1NC(c2ccc(F)cc2)C(C(=O)OC)=C(C)N1C (centres undefined) | -1 | 2 | nt | -7 | nt
COc1ccc(C(=O)N/N=C/c2cc(Br)ccc2O)cc1OC | 8 | 13 | 2 | 33* | 50*
C=CCCN1[C@@H](Cc2ccccc2)COc2ccccc2S1(=O)=O | 2 | 6 | nt | -8 | nt
C[C@@H]1CCCN1c1cccc2c1S(=O)(=O)N1CC[C@H](C1)O2 | 5 | nt | nt | nt | nt
CC(C)[C@H](NC(=O)c1ccccc1Cl)C(=O)Nc1ccc(S(=O)(=O)Nc2nccs2)cc1 | 32 | -5 | 8 | 18 | nt
Cc1c(C(=O)Nc2ccc(-n3cnnn3)cc2)oc2ccccc12 | 5 | 24 | 5 | 26* | 47*
COc1cc(Cl)cc(/C=N\NC(=O)c2ccc3c(c2)OCO3)c1O | 11 | 5 | 6 | 34* | 43*
CC(/C=C1\SC(=O)N(CCCC(=O)O)C1=O)=C\c1ccccc1 | 10 | 10 | 7 | -2 | nt
O=C(Nc1ccccc1C(F)(F)F)OCCN1C(=O)CCC12CCC(c1ccccc1)CC2 (centres undefined) | 0 | nt | nt | nt | nt
CC(C)[C@H](NC(=O)c1cccs1)C(=O)N1CCC[C@H]1C(=O)NCc1ccccc1 | 2 | 4 | nt | 5 | nt
Cc1cc(=O)oc2cc(OCc3ccc(C(=O)OCC(=O)Nc4ccccc4OC(F)F)cc3)ccc12 | 6 | 15 | 3 | 42* | 50*
O=c1[nH][nH]cc1C=Nc1ccc(Cl)cc1 | 1 | -3 | 1 | 36* | -6
COc1ccc(O)c(/C=N/NC(=O)c2ccc(CSc3nc(C)cc(C)n3)cc2)c1 | 18 | 13 | 34* | 30* | 33*
C[C@@H]1COc2cc(N3CCC[C@@H]3CO)ccc2S(=O)(=O)N1 | 2 | 4 | -3 | 4 | nt
C[C@H](CO)N1C[C@H](C)[C@@H](CN(C)C(=O)Nc2ccc3c(c2)OCO3)Oc2c(NC(=O)Cc3ccccc3)cccc2C1=O | 5 | -1 | 0 | 2 | nt

Screens from PubChem.
